Results of several laboratories.
Protocols differ between the studies behind these lines.
CDK4: Cyclin-dependent kinase 4 (CDK4, Homo sapiens, UniProt P11802)
KRAS G12D: GTPase KRas (KRAS, Homo sapiens, UniProt P01116, G12D)
CHRM2: Muscarinic acetylcholine receptor M2 (CHRM2, Homo sapiens, UniProt P08172)
Flap endonuclease 1: Flap endonuclease 1 (Homo sapiens, UniProt P39748)
Chymotrypsinogen A: Chymotrypsinogen A (Bos taurus, UniProt P00766)

CCOC(=O)[C@H]1Cc2c(cc([N+](=O)[O-])cc2[N+](=O)[O-])[C@@H](O)[C@@]12C(=O)Nc1cc(Cl)ccc12 — IC50 (CDK4; cell-free assay, inhibitor, TR-FRET): 940 nM
COc1ncccc1-c1cnn2ccc(N3CCN(C(=O)OC(C)C)CC3)nc12 — IC50 (Cyclin-G-associated kinase (GAK, Homo sapiens, UniProt O14976); enzyme activity, inhibitor, radiometric): 320 nM
Cc1cc(SCc2sc(-c3ccc(C(F)(F)F)c(F)c3)nc2C)ccc1OCC(=O)O — IC50 (Thyroid hormone receptor alpha (THRA, Homo sapiens, UniProt P10827); reporter gene, antagonist, luciferase): 31400 nM
CC[C@H](C)[C@@H]1NC(=O)[C@H](Cc2ccc(-c3ccccc3)cc2)NC(=O)[C@H](CC(C)C)NC(=O)[C@@H]2CCCN2C(=O)[C@@H](NC(=O)[C@H](CCCNC(=N)N)NC(=O)[C@H](CCCNC(=N)N)NC(C)=O)CSSC[C@@H](C(=O)N[C@@H](CCCNC(=N)N)C(=O)N[C@@H](CCCNC(=N)N)C(N)=O)NC(=O)[C@H](Cc2ccc(Cl)cc2)NC(=O)[C@@H]2C[C@@H](OCC(=O)O)CN2C(=O)[C@H](CC(=O)O)NC(=O)[C@H](Cc2ccc(O)cc2)NC(=O)[C@H](CO)NC1=O — IC50 (KRAS G12D; enzyme activity, inhibitor, TR-FRET): 33 nM
CC(C)C[C@H](NC(=O)[C@H](Cc1ccccc1)NC(=O)c1cnccn1)B(O)O — IC50 (GZMA (Homo sapiens, UniProt P12544); enzyme activity, inhibitor): 11900 nM
COc1cc(C(=O)N2CC[C@@H](O)[C@@H](N)C2)cc2nc(-c3cc4ccccc4n3CC3CC3)n(C)c12 — IC50 (CHRM2; calcium signal, antagonist, fluorescence): > 15800 nM
CCOC(=O)[C@H]1Cc2c(cc([N+](=O)[O-])cc2[N+](=O)[O-])[C@H](O)[C@]12C(=O)Nc1ccc(Br)cc12 — IC50 (CDK4; cell-free assay, inhibitor, TR-FRET): 10600 nM
O=C1O[C@H]2[C@@H]3OC(=O)c4cc(O)c(O)c(O)c4-c4c(O)c(O)c5oc(=O)c6c(c(O)c(O)c7oc(=O)c4c5c76)-c4c(cc(O)c(O)c4O)C(=O)OC[C@H]3OC(O)[C@@H]2OC(=O)c2cc(O)c(O)c(O)c2-c2c1cc(O)c(O)c2O (mixture of isomers) — IC50 (Genome polyprotein, protease (Hepatitis C virus genotype 1b, UniProt Q9WMX2); enzyme activity, inhibitor, fluorescence): < 100 nM
O=C(O)c1cc[c]([Sb](=[O])([OH])[OH])cc1[N+](=O)[O-] — IC50 (Flap endonuclease 1; enzyme activity, inhibitor, fluorescence; with preincubation): 1200 nM
O=c1oc(-c2cccc(F)c2)ns1 — IC50 (Chymotrypsinogen A; enzyme activity, inhibitor): 2670 nM
CC[C@@H](C)[C@H]1NC(=O)[C@H](Cc2ccc(-c3ccccc3)cc2)NC(=O)[C@H](CC(C)C)NC(=O)[C@@H]2[C@@H](c3ccccc3)CCN2C(=O)[C@H](NC(=O)[C@@H](CCCNC(=N)N)NC(=O)[C@@H](CCCNC(=N)N)NC(C)=O)CSCSC[C@@H](C(=O)N[C@H](CCCNC(=N)N)C(=O)N[C@H](CCCNC(=N)N)C(N)=O)NC(=O)[C@H](C(C)C)NC(=O)[C@@H]2CCCN2C(=O)[C@H](CC(=O)O)NC(=O)[C@H](Cc2ccc(O)cc2)NC(=O)[C@@](C)(CO)NC1=O — IC50 (KRAS G12D; enzyme activity, inhibitor, TR-FRET): > 11100 nM
CCOC(=O)[C@H]1Cc2c(cc([N+](=O)[O-])cc2[N+](=O)[O-])[C@@H](O)[C@@]12C(=O)Nc1ccc(Cl)cc12 — IC50 (CDK4; cell-free assay, inhibitor, TR-FRET): 780 nM
CC(C)C[C@H](NC(=O)[C@H](Cc1ccccc1)NC(=O)[C@H](Cc1ccc(O)cc1)NC(=O)CNC(=O)[C@H](CCCCN)NC(=O)[C@H](CO)NC(=O)[C@H](CCC(N)=O)NC(=O)CNC(=O)[C@@H](NC(=O)[C@H](CO)NC(=O)[C@@H]1CCCN1C(=O)[C@H](CO)NC(=O)[C@H](CCC(N)=O)NC(=O)[C@H](Cc1ccc(O)cc1)NC(=O)[C@H](CCC(=O)O)NC(=O)[C@H](C)NC(=O)[C@H](CCCCN)NC(=O)[C@@H](N)Cc1ccccc1)C(C)C)C(=O)N[C@@H](Cc1ccccc1)C(=O)N[C@@H](CCCNC(=N)N)C(=O)N1CCC[C@H]1C(=O)N[C@@H](CCCNC(=N)N)C(=O)N[C@@H](CC(N)=O)C(N)=O — IC50 (Neuromedin-U receptor 1 (Mus musculus, UniProt O55040); ligand displacement, radioligand; cell membranes): 0.03 nM
O=c1oc(-c2cccc([N+](=O)[O-])c2)ns1 — IC50 (Chymotrypsinogen A; enzyme activity, inhibitor): 3140 nM
CCOC(=O)[C@H]1Cc2c(cc([N+](=O)[O-])cc2[N+](=O)[O-])[C@@H](O)[C@@]12C(=O)Nc1ccc(C)cc12 — IC50 (CDK4; cell-free assay, inhibitor, TR-FRET): 910 nM
O=C(Nc1cc[c]([Sb](=[O])([OH])[OH])cc1)c1ccccc1 — IC50 (Flap endonuclease 1; enzyme activity, inhibitor, fluorescence; with preincubation): 18000 nM
CN1CCC(=C2c3ccccc3CCc3cccnc32)CC1 — IC50 (CHRM2; ligand displacement, radioligand): 64 nM
[O]=[Sb]([OH])([OH])[c]1ccccc1 — IC50 (Flap endonuclease 1; enzyme activity, inhibitor; with preincubation): 130000 nM
CC[C@H](C)[C@@H]1NC(=O)[C@H](Cc2ccc(-c3ccccc3)cc2)NC(=O)[C@H](CC2CCCCC2)NC(=O)[C@@H]2[C@@H](c3ccccc3)CCN2C(=O)[C@@H](NC(=O)[C@H](CCCNC(=N)N)NC(=O)[C@H](CCCNC(=N)N)NC(C)=O)CSSC[C@@H](C(=O)N[C@@H](CCCNC(=N)N)C(=O)N[C@@H](CCCNC(=N)N)C(N)=O)NC(=O)[C@H](C(C)C)NC(=O)[C@@H]2CCCN2C(=O)[C@H](CC(=O)O)NC(=O)[C@H](Cc2ccc(O)cc2)NC(=O)[C@H](CO)NC1=O — IC50 (KRAS G12D; enzyme activity, inhibitor, TR-FRET): 20 nM
CCOC(=O)[C@H]1Cc2c(cc([N+](=O)[O-])cc2[N+](=O)[O-])[C@@H](O)[C@@]12C(=O)Nc1ccc(F)cc12 — IC50 (CDK4; cell-free assay, inhibitor, TR-FRET): 1100 nM
C=CC(C)(C)c1cc(/C=C/C(=O)c2ccc(O)cc2)c(OC)cc1O — IC50 (Protein arginine N-methyltransferase 1 (Prmt1, Rattus norvegicus, UniProt Q63009); enzyme activity, inhibitor): > 333000 nM
CCOC(=O)[C@H]1Cc2c(cc([N+](=O)[O-])cc2[N+](=O)[O-])[C@@H](O)[C@@]12C(=O)Nc1cc(Br)ccc12 — IC50 (CDK4; cell-free assay, inhibitor, TR-FRET): 1100 nM
CCOC(=O)CCCc1cc[c]([Sb](=[O])([OH])[OH])cc1 — IC50 (Flap endonuclease 1; enzyme activity, inhibitor, fluorescence; with preincubation): 1700 nM
